Data as given in ChEMBL document CHEMBL4052633, “Cinnamoylated chloroquine analogues: A new structural class of antimalarial agents” (Eur J Med Chem, 2017).

Assays:
Vero = assay: (§1) Cytotoxicity against African green monkey Vero cells after 72 hrs by MTT assay; type: cell-based; conditions: chlorocebus sabaeus, vero, 72 h
Summary of the method: (§2)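 Vero monkey kidney cells were exposed to a dilution series of test agents for 72 hour, with MTT as the detection reagent (modified Mosmann method). CC50 was derived by nonlinear regression of dose-response curves. Triplicate experiments.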

[1] = Selectivity index, ratio of CC50 for African green monkey Vero cells to IC50 for chloroquine sensitive Plasmodium falciparum 3D7; type: toxicity; conditions: for Ratio CC50/IC50: vero; for selectivity ratio: Vero cells, read-out: Ratio CC50/IC50
Summary of the method: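 SI was computed as Vero CC50 (72 hour MTT, nonlinear regression) divided by the 3D7 IC50. SYBR Green-I lysis buffer was added for 1 hour, and fluorescence was read at 485/530 nm. Logit regression gave IC50.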

Plasmodium falciparum [2] = assay: Antimalarial activity against chloroquine sensitive Plasmodium falciparum 3D7 after 72 hrs by SYBR green 1 dye based fluorescence assay; type: functional
Summary of the method: (§3)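 Compounds dissolved in DMSO at 5 mg/mL (stock), then two-fold serial dilutions. Lysis buffer with 2x SYBR Green-I was added for 1 h at 37 °C. Fluorescence read at 485/530 nm. IC50 by logit regression of dose-response curves, triplicate.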

Plasmodium falciparum [3] = assay: Antimalarial activity against chloroquine resistant Plasmodium falciparum K1 after 72 hrs by SYBR green 1 dye based fluorescence assay; type: functional; summary of the method: as §3
[4] = as §1; type: cell-based; conditions: chlorocebus sabaeus, Vero cells; summary of the method: as §2
[5] = Plasmodium falciparum, 3D7, 72 h, read-out: IC50
[6] = Plasmodium falciparum, K1, 72 h, read-out: IC50

With `COc1cc(/C=C/C(=O)c2ccc(OCC3CO3)cc2)cc(OC)c1OC` (stereo unspecified) the CC50 (Vero) was “Non-Toxic” and the “Ratio CC50/IC50” value [1] was “Not Active”.

`O=C(/C=C/c1ccc(Cl)cc1)NCCNc1ccnc2cc(Cl)ccc12` gave an IC50 (Plasmodium falciparum [2]; [5]) of 19.4 nM, an IC50 (Plasmodium falciparum [3]; [6]) of 44.1 nM and a CC50 at 72 h [4] of 6930 nM. It also gave a selectivity ratio [1] of 357.

Work on `COc1ccc(/C=C/C(=O)c2ccc(OCC(O)CNCCNc3ccnc4cc(Cl)ccc34)cc2)cc1OC` (stereo unspecified) yielded an IC50 (Plasmodium falciparum [2]; [5]) of 79.9 nM, an IC50 (Plasmodium falciparum [3]; [6]) of 229 nM and a CC50 at 72 h [4] of 10200 nM. It also gave a selectivity ratio [1] of 128.

For `COc1cc(/C=C/C(=O)c2ccccc2OCC(=O)NCCNc2ccnc3cc(Cl)ccc23)cc(OC)c1OC`, the IC50 (Plasmodium falciparum [2]; [5]) was 69.1 nM, the IC50 (Plasmodium falciparum [3]; [6]) was 224 nM and the CC50 at 72 h [4] was 3920 nM. It also gave a selectivity ratio [1] of 56.7.

`COc1cc(OC)c(OC)cc1/C=C/C(=O)c1ccccc1OCC(=O)NCCNc1ccnc2cc(Cl)ccc12` showed an IC50 (Plasmodium falciparum [2]; [5]) of 94.1 nM, an IC50 (Plasmodium falciparum [3]; [6]) of 161 nM and a CC50 at 72 h [4] of 12200 nM. For the same compound, the selectivity ratio [1] was 130.

`COc1ccc(/C=C/C(=O)NCCNc2ccnc3cc(Cl)ccc23)cc1` gave an IC50 (Plasmodium falciparum [2]; [5]) of 13.4 nM, an IC50 (Plasmodium falciparum [3]; [6]) of 59.4 nM and a CC50 at 72 h [4] of 20600 nM. The selectivity ratio [1] was 1530.

`O=C(/C=C/c1ccco1)NCCNc1ccnc2cc(Cl)ccc12` gave an IC50 (Plasmodium falciparum [2]; [5]) of 94 nM, an IC50 (Plasmodium falciparum [3]; [6]) of 101 nM and a CC50 at 72 h [4] of 629000 nM. It also gave a selectivity ratio [1] of 6700.

`COc1ccc(/C=C/C(=O)c2ccc(OCC(O)CNCCNc3ccnc4cc(Cl)ccc34)cc2)cc1` (stereo unspecified) showed an IC50 (Plasmodium falciparum [2]; [5]) of 47.3 nM, an IC50 (Plasmodium falciparum [3]; [6]) of 900 nM and a CC50 at 72 h [4] of 8030 nM. The selectivity ratio [1] was 170.

With `COc1cc(OC)c(OC)cc1/C=C/C(=O)NCCNc1ccnc2cc(Cl)ccc12` the IC50 (Plasmodium falciparum [2]; [5]) was 21.3 nM, the IC50 (Plasmodium falciparum [3]; [6]) was 143 nM and the CC50 at 72 h [4] was 16100 nM. For the same compound, the selectivity ratio [1] was 756.

In the case of `COc1ccc(/C=C/C(=O)c2ccccc2OCC(=O)NCCNc2ccnc3cc(Cl)ccc23)cc1`, the IC50 (Plasmodium falciparum [2]; [5]) is reported as 134 nM, the IC50 (Plasmodium falciparum [3]; [6]) is reported as 148 nM and the CC50 at 72 h [4] is reported as 25000 nM. The selectivity ratio [1] was 186.

For `Cc1ccc(/C=C/C(=O)NCCNc2ccnc3cc(Cl)ccc23)cc1`, the IC50 (Plasmodium falciparum [2]; [5]) was 22 nM, the IC50 (Plasmodium falciparum [3]; [6]) was 48 nM and the CC50 at 72 h [4] was 4000 nM. For the same compound, the selectivity ratio [1] was 182.

Compound `COc1cc(/C=C/C(=O)c2ccc(OCC(O)CNCCNc3ccnc4cc(Cl)ccc34)cc2)cc(OC)c1OC` (stereo unspecified) has an IC50 (Plasmodium falciparum [2]; [5]) of 13.5 nM, an IC50 (Plasmodium falciparum [3]; [6]) of 800 nM and a CC50 at 72 h [4] of 1910 nM. It also gave a selectivity ratio [1] of 142.

`COc1ccc(/C=C/C(=O)c2ccccc2OCC(=O)NCCNc2ccnc3cc(Cl)ccc23)cc1OC` gave an IC50 (Plasmodium falciparum [2]; [5]) of 96.1 nM, an IC50 (Plasmodium falciparum [3]; [6]) of 134 nM and a CC50 at 72 h [4] of 5310 nM. It also gave a selectivity ratio [1] of 55.3.

`O=C(COc1ccccc1C(=O)/C=C/c1ccc(Cl)cc1)NCCNc1ccnc2cc(Cl)ccc12` showed an IC50 (Plasmodium falciparum [2]; [5]) of 255 nM, an IC50 (Plasmodium falciparum [3]; [6]) of 253 nM and a CC50 at 72 h [4] of 4980 nM. It also gave a selectivity ratio [1] of 19.5.

In the case of `COc1cc(/C=C/C(=O)c2ccc(OCC(O)CNc3ccc4c(c3)OCO4)cc2)cc(OC)c1OC` (stereo unspecified), the IC50 (Plasmodium falciparum [2]) is reported as “Not Active”, the IC50 (Plasmodium falciparum [3]) is reported as “Not Active” and the CC50 (Vero) is reported as “Non-Toxic”. The “Ratio CC50/IC50” value [1] was “Not Active”.

With `COc1ccc(/C=C/C(=O)NCCNc2ccnc3cc(Cl)ccc23)cc1OC` the IC50 (Plasmodium falciparum [2]; [5]) was 14.2 nM, the IC50 (Plasmodium falciparum [3]; [6]) was 157 nM and the CC50 at 72 h [4] was 5600 nM. It also gave a selectivity ratio [1] of 396.

In the case of `CC(=O)c1ccccc1OCC(=O)NCCNc1ccnc2cc(Cl)ccc12`, the IC50 (Plasmodium falciparum [2]; [5]) is reported as 10.4 nM, the IC50 (Plasmodium falciparum [3]; [6]) is reported as 1300 nM and the CC50 at 72 h [4] is reported as 106000 nM. It also gave a selectivity ratio [1] of 10200.
